Experimental data taken from BindingDB's records for doi:10.1021/np800692t (Chinese Academy of Sciences, 2010).

Target: Signal transducer and activator of transcription 3 (Homo sapiens, UniProt P40763)
Experiment: Inhibition of STAT3 by Western blotting
How it was run: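 Phosphotyrosine Stat3 levels in treated cells, tested up to 10 µM. Cells washed in ice-cold PBS, lysed in SDS sample buffer, equal protein run on SDS-PAGE and transferred to PVDF. Blots blocked in 5% nonfat milk/TBST, then phospho-Stat3 and β-tubulin antibodies at 4 °C overnight, secondary 2 h room temperature, ECL detection. IC50 derived.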

Sequence of Signal transducer and activator of transcription 3 (P40763 whole entry): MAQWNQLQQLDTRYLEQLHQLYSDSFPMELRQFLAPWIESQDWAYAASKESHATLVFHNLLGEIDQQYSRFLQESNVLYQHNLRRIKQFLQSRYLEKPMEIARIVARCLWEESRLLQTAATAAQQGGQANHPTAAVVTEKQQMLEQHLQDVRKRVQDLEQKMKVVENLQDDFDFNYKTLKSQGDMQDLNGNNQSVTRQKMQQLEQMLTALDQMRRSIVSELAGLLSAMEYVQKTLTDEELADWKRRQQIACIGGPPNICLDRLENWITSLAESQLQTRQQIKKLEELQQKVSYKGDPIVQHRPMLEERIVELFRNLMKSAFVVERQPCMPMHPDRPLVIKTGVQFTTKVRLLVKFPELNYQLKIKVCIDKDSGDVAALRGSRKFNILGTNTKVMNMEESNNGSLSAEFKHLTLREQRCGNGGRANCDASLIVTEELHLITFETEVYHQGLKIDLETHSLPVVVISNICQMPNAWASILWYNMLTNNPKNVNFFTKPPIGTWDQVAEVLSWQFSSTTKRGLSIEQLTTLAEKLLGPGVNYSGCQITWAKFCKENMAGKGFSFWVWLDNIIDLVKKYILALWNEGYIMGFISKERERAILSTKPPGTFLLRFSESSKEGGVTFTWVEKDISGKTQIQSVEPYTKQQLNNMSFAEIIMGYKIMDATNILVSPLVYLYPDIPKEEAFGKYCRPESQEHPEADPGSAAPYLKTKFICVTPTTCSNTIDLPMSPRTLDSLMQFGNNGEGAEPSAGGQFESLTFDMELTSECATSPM

CC(=O)OC(C)(C)/C=C/C(=O)[C@](C)(O)[C@H]1[C@H](O)C[C@@]2(C)[C@@H]3CC=C4[C@H](C[C@H](O)C(=O)C4(C)C)[C@]3(C)C(=O)C[C@]12C [CUCURBITACIN B]
IC50: 3 µM
